From ChEMBL document CHEMBL4052823, “Extra Sugar on Vancomycin: New Analogues for Combating Multidrug-Resistant Staphylococcus aureus and Vancomycin-Resistant Enterococci” (J Med Chem, 2018)
Converted amounts (≈) assume the structure as drawn.

How the values were obtained:
Format in all cases: functional
[1] = test system: Staphylococcus aureus; experiment: Antibacterial activity against vancomycin/methicillin-susceptible Staphylococcus aureus Newman […] after 24 hrs by broth microdilution method
Outline: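 Broth microdilution in cation-adjusted Mueller-Hinton II broth. […] Each well received ~10^5 CFU of exponential-phase bacteria and was incubated at 37 °C for 24 h. MIC was taken as the lowest concentration giving complete growth inhibition, interpreted per CLSI.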

[2] = test system: Staphylococcus aureus; experiment: Antibacterial activity against healthcare-associated methicillin-resistant/vancomycin-intermediate Staphylococcus aureus Mu50 after 24 hrs by broth microdilution method; conditions: Mu50, 24 h
Outline: (§1)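 Broth microdilution in cation-adjusted Mueller-Hinton II broth. DMSO stocks were diluted in broth and twofold serially from 128 to 0.0625 μg/mL or lower. Each well was inoculated with ~10^5 CFU of exponential-phase bacteria and incubated at 37 °C for 24 h. MIC was the lowest concentration giving complete growth inhibition, read per CLSI. Growth controls contained broth plus DMSO.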

[3] = test system: Enterococcus faecium; experiment: Antibacterial activity against glycopeptide-resistant Enterococcus faecium Efm-HS-0649 vanA after 24 hrs by broth microdilution method; conditions: Efm-HS-0649, 24 h; outline: as §1
[4] = test system: Enterococcus faecium; experiment: Antibacterial activity against glycopeptide-resistant Enterococcus faecium Efm-HS-06188 vanA after 24 hrs by broth microdilution method; conditions: Efm-HS-06188, 24 h; outline: as §1
[5] = test system: Enterococcus faecium; experiment: Antibacterial activity against glycopeptide-resistant Enterococcus faecium Efm-HS-0847 vanM after 24 hrs by broth microdilution method; conditions: Efm-HS-0847, 24 h; outline: as §1
[6] = test system: Enterococcus faecium; experiment: Antibacterial activity against glycopeptide-resistant Enterococcus faecium Efm-HS-08257 vanM after 24 hrs by broth microdilution method; conditions: Efm-HS-08257, 24 h; outline: as §1
[7] = test system: Enterococcus faecium; experiment: Antibacterial activity against glycopeptide-resistant Enterococcus faecium Efm-HS-vb01 vanB after 24 hrs by broth microdilution method; conditions: Efm-HS-vb01, 24 h; outline: as §1

Row | Compound | MIC90 [1] [µg/mL] | MIC90 [2] [µg/mL] | MIC [3] [µg/mL] | MIC [4] [µg/mL] | MIC [5] [µg/mL] | MIC [6] [µg/mL] | MIC [7] [µg/mL]
1 | CCCCCCCCCCNCCN[C@@]1(C)C[C@H](O[C@H]2[C@H](Oc3c4cc5cc3Oc3ccc(cc3Cl)[C@@H](O)[C@@H](NC(=O)[C@@H](CC(C)C)NC)C(=O)N[C@@H](CC(N)=O)C(=O)N[C@H]5C(=O)N[C@H]3C(=O)N[C@H](C(=O)N[C@H](C(=O)O)c5cc(O)c(CN[C@@H]6C(O)O[C@H](CO)[C@@H](O)[C@@H]6O)c(O)c5-c5cc3ccc5O)[C@H](O)c3ccc(c(Cl)c3)O4)O[C@H](CO)[C@@H](O)[C@@H]2O)O[C@@H](C)[C@H]1O (stereo not given in full) | 8 (≈ 4.39 µM) | 32 (≈ 17.5 µM) | 64 (≈ 35.1 µM) | 64 (≈ 35.1 µM) | 32 (≈ 17.5 µM) | 8 (≈ 4.39 µM) | 16 (≈ 8.77 µM)
2 | CN[C@H](CC(C)C)C(=O)N[C@H]1C(=O)N[C@@H](CC(N)=O)C(=O)N[C@H]2C(=O)N[C@H]3C(=O)N[C@H](C(=O)N[C@H](C(=O)O)c4cc(O)cc(O)c4-c4cc3ccc4O)[C@H](O[C@H]3C[C@](C)(N)[C@@H](O)[C@H](C)O3)c3ccc(c(Cl)c3)Oc3cc2cc(c3O[C@@H]2O[C@H](CO)[C@@H](O)[C@H](O)[C@H]2O[C@H]2C[C@](C)(NCc3ccc(-c4ccc(Cl)cc4)cc3)[C@@H](O)[C@H](C)O2)Oc2ccc(cc2Cl)[C@H]1O [ORITAVANCIN] | 0.06 (≈ 0.0335 µM) | 0.06 (≈ 0.0335 µM) | 0.25 (≈ 0.139 µM) | 0.25 (≈ 0.139 µM) | 1 (≈ 0.558 µM) | 0.5 (≈ 0.279 µM) | 0.25 (≈ 0.139 µM)
3 | CN[C@H](CC(C)C)C(=O)N[C@H]1C(=O)N[C@@H](CC(N)=O)C(=O)N[C@H]2C(=O)N[C@H]3C(=O)N[C@H](C(=O)N[C@H](C(=O)O)c4cc(O)c(CNCCO)c(O)c4-c4cc3ccc4O)[C@H](O)c3ccc(c(Cl)c3)Oc3cc2cc(c3O[C@@H]2O[C@H](CO)[C@@H](O)[C@H](O)[C@H]2O[C@H]2C[C@](C)(NCc3ccc(-c4ccc(Cl)cc4)cc3)[C@H](O)[C@H](C)O2)Oc2ccc(cc2Cl)[C@H]1O | 0.03 (≈ 0.0174 µM) | 0.12 (≈ 0.0696 µM) | 2 (≈ 1.16 µM) | 1 (≈ 0.58 µM) | 4 (≈ 2.32 µM) | 2 (≈ 1.16 µM) | ≤ 0.06
4 | CCCCCCCCCCNCCN[C@@]1(C)C[C@H](O[C@H]2[C@H](Oc3c4cc5cc3Oc3ccc(cc3Cl)[C@@H](O)[C@@H](NC(=O)[C@@H](CC(C)C)NC)C(=O)N[C@@H](CC(N)=O)C(=O)N[C@H]5C(=O)N[C@H]3C(=O)N[C@H](C(=O)N[C@H](C(=O)O)c5cc(O)c(CN[C@H]6C(O)O[C@H](CO)[C@@H](O)[C@@H]6O)c(O)c5-c5cc3ccc5O)[C@H](O)c3ccc(c(Cl)c3)O4)O[C@H](CO)[C@@H](O)[C@@H]2O)O[C@@H](C)[C@H]1O (stereo not given in full) | 4 (≈ 2.19 µM) | 8 (≈ 4.39 µM) | 64 (≈ 35.1 µM) | 64 (≈ 35.1 µM) | 32 (≈ 17.5 µM) | 8 (≈ 4.39 µM) | 16 (≈ 8.77 µM)
5 | CCCCCCCCCCNCCN[C@@]1(C)C[C@H](O[C@H]2[C@H](Oc3c4cc5cc3Oc3ccc(cc3Cl)[C@@H](O)[C@@H](NC(=O)[C@@H](CC(C)C)NC)C(=O)N[C@@H](CC(N)=O)C(=O)N[C@H]5C(=O)N[C@H]3C(=O)N[C@H](C(=O)N[C@H](C(=O)O)c5cc(O)c(CNCCCNC(=O)[C@H](O)[C@@H](O)[C@H](O)[C@H](O)CO)c(O)c5-c5cc3ccc5O)[C@H](O)c3ccc(c(Cl)c3)O4)O[C@H](CO)[C@@H](O)[C@@H]2O)O[C@@H](C)[C@H]1O | 0.5 (≈ 0.264 µM) | 1 (≈ 0.527 µM) | 2 (≈ 1.05 µM) | 4 (≈ 2.11 µM) | 2 (≈ 1.05 µM) | 0.12 (≈ 0.0633 µM) | 2 (≈ 1.05 µM)
